A selection: hits, their analogues and other compounds. The true share with any hit is near 3%.
M4 ag = agonists of human muscarinic M4 receptor (CHRM4); CHO-K1 hM4/Gqi5, Fluo-8 calcium fluorescence; vehicle 0%, full acetylcholine response 100%; activation, % at 3 µM; 360,000 tested, 0.14% active;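 active = activation above the run mean over all test wells plus 3 SD, cut at about 32% in these data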;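 note: peak over basal fluorescence ratio per well then scaled between controls; 0% = DMSO wells and 100% = acetylcholine at EC100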
Target sequence (P08173 whole entry, looked up): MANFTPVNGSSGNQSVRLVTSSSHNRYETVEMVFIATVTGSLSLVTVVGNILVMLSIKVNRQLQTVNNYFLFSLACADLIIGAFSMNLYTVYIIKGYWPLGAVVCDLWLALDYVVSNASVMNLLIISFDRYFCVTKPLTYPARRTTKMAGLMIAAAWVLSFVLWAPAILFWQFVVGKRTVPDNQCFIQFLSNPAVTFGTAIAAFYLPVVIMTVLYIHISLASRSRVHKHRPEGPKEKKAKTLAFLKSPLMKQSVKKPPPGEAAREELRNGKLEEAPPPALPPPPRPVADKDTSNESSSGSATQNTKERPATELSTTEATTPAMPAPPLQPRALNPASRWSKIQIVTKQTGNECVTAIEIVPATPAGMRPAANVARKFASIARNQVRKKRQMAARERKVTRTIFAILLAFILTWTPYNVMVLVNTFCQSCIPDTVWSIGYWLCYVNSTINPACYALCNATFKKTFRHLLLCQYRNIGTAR
TAAR1 agonist = agonists of human TAAR1; CHO RD-HGA16 TAAR1, Fluo-8 calcium fluorescence; vehicle wells 0%, saturating PEA agonist 100%; 360,000 tested, 0.99% active; activation, % at 3 µM; Q96RJ0;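 active = activation above the mean activation of all test compounds in the run plus 3 SD, cut at about 38% in these data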
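System: CHO RD-HGA16 cells carrying human TAAR1 plus Gα16; Incubation: 17-24 h seeding, 75 min 37 °C dye, 30 min RT; Measured by: Fluo-8 fluorescence, 5 s baseline then 140 s kinetic read; Control set: DMSO and PEA EC100; Replication: single well for each compound.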
M4 antag = antagonists of human muscarinic M4 receptor (CHRM4); P08173; CHO-hM4 cells, ACh EC80, Fluo-8 calcium fluorescence; inhibition, % at 3 µM; 360,000 tested, 0.73% active; AID 624125;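 active = inhibition above its plate's cutoff, the mean inhibition of sample wells plus 3 SD, cut at about 27% in these data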;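 note: 0% = acetylcholine EC80 with DMSO and 100% = DMSO without agonist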
CHRM4 PAM = positive allosteric modulators of human muscarinic M4 receptor. 360,000 tested, 0.4% active. activation, % at 3 µM. P08173. CHO-K1 hM4/Gqi5, Fluo-8 calcium fluorescence, ACh EC20; 0% = ACh EC20, 100% = maximal ACh. AID 624126;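 active = activation above its plate's cutoff, the mean activation of sample wells plus 3 SD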
TAAR1 antagonist = antagonists of human TAAR1; Q96RJ0; CHO RD-HGA16 TAAR1, Fluo-8 calcium fluorescence, antagonist; inhibition, % at 3 µM; 360,000 tested, 1.5% active;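 active = inhibition above a per-plate cutoff, the mean inhibition of test compounds on that plate plus 3 SD, cut at about 49% in these data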;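 note: 0% = DMSO plus EC80 beta-PEA response and 100% = DMSO alone without agonist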
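Test system – hTAAR1-expressing CHO RD-HGA16 cells, Gα16-coupled · Also added – β-PEA at EC80 concentration, post-compound challenge · Compound – 3 µM, single point · Incubation – dye loading 75 min at 37 °C, then 30 min room temperature · Measured by – Fluo-8 intracellular calcium dye fluorescence, real-time kinetic reads · Benchmarks – vehicle and agonist controls · Replicates – singlicate, one well per test compound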
The depositor's hits bear a star; . = no result given.

SMILES	M4 ag	TAAR1 agonist	M4 antag	CHRM4 PAM	TAAR1 antagonist
CCN(CC)c1nc(C=Cc2ccc(N(C)C)cc2)c2nccnc2n1	29	61*	41*	-10	62*
N#Cc1cccc(NC(=O)COC(=O)c2cccc(N3C(=O)c4ccccc4C3=O)c2)c1	14	8	17	-11	60*
Cn1c(=O)c2c(-c3ccccc3)n(-c3ccccc3Br)cc2n(C)c1=O	15	7	4	-13	53*
Cc1ccc2cc(CN(Cc3ccc4c(c3)OCO4)Cc3nnnn3Cc3ccco3)c(=O)[nH]c2c1C	3	12	-3	23*	34
CCN(CC(=O)Nc1ccc(NC(C)=O)cc1)C(=O)/C=C/c1cn(-c2ccccc2)nc1-c1cccs1	14	8	9	-7	58*
COC(/C(=N/O)c1ccc(Cl)cc1)c1ccccc1 (configuration not stated)	5	8	28*	-15	33
COc1cc(O)oc1C=Nc1ccc(Cl)cc1	1	8	-17	17*	-30
O=C(Nc1ccc(F)cc1)C(CCc1ccccc1)N1CCN(c2cccc(C(F)(F)F)n2)CC1 (configuration not stated)	4	-1	5	-13	28
CCOc1ccc(CCNC(=O)CCNC(=O)c2ccco2)cc1OCC	1	3	-8	19*	-10
Oc1ccc(-c2c(-c3ccsc3)sc3ccccc23)cc1	0	4	-3	-4	52*
Cc1nc2sc(C(c3ccc(Cl)cc3)N3CC(C)OC(C)C3)c(O)n2n1 (configuration not stated)	2	10	-2	17*	1
COc1cc(/C=N/NC(=S)NC(C)C)ccc1OCC(=O)Nc1c(C)cc(C)cc1C	4	7	-7	-4	50*
Cc1cc(=O)[nH]c(SCC(=O)NCCC2=CCCCC2)n1	1	41*	1	2	3
O=C(C1CCN(Cc2ccc(Cl)cc2)CC1)N1CCN(C(c2ccccc2)c2ccccc2)CC1	0	2	74*	-18	-6
CC(=O)C1=C(C)N(Cc2ccc(Cl)cc2)C(=S)NC1c1ccc(Cl)cc1 (configuration not stated)	.	2	.	.	16
O=C(COC(=O)c1ccc(O)cc1)Nc1ccccc1-c1ccccc1	13	11	21	-13	61*
COC(=O)N1C[C@H](Oc2cccc3ccccc23)[C@H]2C[C@@H]1c1ccccc1O2	.	0	.	.	-32
COc1ccc(-c2csc(N(CCCN(C)C)C(=O)c3ccc(Br)cc3)n2)cc1	16	19	23	47*	6
O=C(Nc1cccc(C(=O)O)c1)/C(=C\c1ccccc1)NC(=O)c1ccco1	1	0	-19	6	-2
O=C(N[C@H](C(=O)N1CCC[C@H]1C(=O)NC1CCCC1)C1CCCCC1)C1CCCC1	.	2	.	.	-13
COCc1c(C(=O)NCCc2ccc(OC(F)F)cc2)oc2ccccc12	8	6	-3	-7	33
O=[N+]([O-])c1ccc(CSc2ccc(S(=O)(=O)N3CCCCCC3)cn2)cc1	2	5	-3	-11	47
N#C/C(=C/c1ccc(N2CCCCC2)o1)c1cccc(F)c1	4	22	-9	3	27
Fc1cccc(CCN2CCNC[C@@H]2CC2CCCCC2)c1	4	39*	13	-11	7
Cc1c(C(=O)N2CCN(c3ccccc3)CC2)sc2ncnc(N3CCN(c4ccccn4)CC3)c12	2	1	-3	-4	15
SMILES	M4 ag	TAAR1 agonist	M4 antag	CHRM4 PAM	TAAR1 antagonist
Cc1ccc(CC(=O)N2CCN(c3cccc(C(F)(F)F)c3)CC2)cc1	17	13	28*	-12	5
Clc1ccc(Sc2ccc(/C=N/n3cnnc3)o2)cc1	1	11	-10	24*	-4
CCOC(=O)CCc1c(C)c2ccc(OCC(=O)N(CC)CC)c(C)c2oc1=O	-2	6	36*	-15	6
CC(=O)NC(c1cccc(F)c1)c1nc(-c2cnc3ccccc3c2)cs1 (configuration not stated)	2	0	-1	-1	-14
O=C(Nc1ccccc1)Nc1cccc(-c2nnco2)c1	7	44*	-8	2	-6
CCOc1ccc(NC(=O)CN(C)C(=O)c2cc(-c3ccco3)nc3ccccc23)cc1OCC	19	10	3	-11	52*
CC1(C(=O)NCC2CCOCC2)Cc2c(-c3cccc(C(F)(F)F)c3)ccnc2O1 (configuration not stated)	0	-2	0	7	-10
CCOc1ccc(C(=O)Nc2ccc(N3CCN(C)CC3)cc2)cc1	1	13	-6	-1	-5
CC(=O)N(C)c1ccc(NC(=S)Nc2ccccc2)cc1	0	6	4	7	1
O=C(NN1C(=O)C2C3C=CC(C3)C2C1=O)c1ccncc1 (configuration not stated)	1	1	1	5	-15
COc1ccc2cc1Oc1ccc(cc1)C[C@H]1c3c(cc4c(c3Oc3cc5c(cc3OC)CCN(C)[C@@H]5C2)OCO4)CCN1C	3	16	13	-11	-27
ONC(=Nc1ccccc1)c1ccc(Cl)cc1	-2	3	3	4	6
COCCOC(=O)c1c(C)n(C)c2ccc(OC(=O)c3ccco3)cc12	1	5	-1	2	6
CCn1c(N2CCN(S(=O)(=O)c3ccc(OC)cc3)CC2)nc2ccccc21	18	34	-2	-14	49*
O=C1N[C@@H](Cc2ccccc2)COC(=O)[C@H](Cc2ccc(F)cc2)CC/C=C/C[C@@H]1CC(=O)N(CCO)Cc1ccccc1	4	3	4	-2	17
CCN(CC)C(=O)COc1cccc2ccccc12	0	1	20	29*	0
COc1ccc(CN2CCNC(=O)C2CC(=O)NC2CCCCCCC2)cc1OC (configuration not stated)	2	6	36*	-26	-24
CCC(=O)c1ccc(OCC(=O)Nc2cccc(S(=O)(=O)N(C)c3ccccc3)c2)cc1	27	16	29*	-11	76*
CCOC(=O)C1=C(Cc2ccc(Cl)cc2)C(=O)c2ccccc2C1=O	14	.	35*	-5	.
FC(F)Oc1ccc(NC(=S)NC2CCSc3ccccc32)cc1 (configuration not stated)	17	3	60*	-19	19
Cc1ccccc1-c1nc(NCCN(C)C)nc2ccsc12	1	1	56*	-13	-10
C=CCN=C1NC(c2ccccc2)C(C(=O)OC)=C(C)N1Cc1ccccc1C(F)(F)F (configuration not stated)	.	10	.	.	-21
COc1ccccc1Cc1c(C(C)(C)C)nc2c(C)cc(Br)cn12	.	1	.	.	-10
